Assay results taken from ChEMBL document CHEMBL1127542, “Inhibitors of acyl-CoA:cholesterol O-acyl transferase (ACAT) as hypocholesterolemic agents. 8. Incorporation of amide or amine functionalities into a series of disubstituted ureas and carbamates. Effects on ACAT inhibition in vitro and efficacy in vivo” (J Med Chem, 1994).
pIC50: −log10 of the molar value. Calls of active or inactive are those of the source. The rule behind the calls is not given here.

Legend:
Rattus norvegicus [1] = experiment: Percent change in total cholesterol in cholic acid (0.5%)-cholesterol (1.5%)-peanut oil (5.5%)-fed rats (50 mg/kg was administered as the standard dose); No change; assay type: functional, organism-based
Procedure, shortened: (§1)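 Acute screen: rats given a single gavage dose, 50 mg/kg standard unless noted, suspended in carboxymethylcellulose plus Tween-20 in water, then a single high-fat, high-cholesterol meal (0.5% cholic acid, 1.5% cholesterol, 5.5% peanut oil). Overnight rise in plasma total cholesterol measured as % change versus control. Stomachs checked for food. ANOVA with Fisher's multiple range test, p<0.05.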

[2] = target: Sterol O-acyltransferase 1 (Oryctolagus cuniculus); experiment: In vitro inhibition of rabbit intestinal acyl coenzyme A:cholesterol acyltransferase using [1-14C]oleolyl-CoA
Rattus norvegicus [3] = experiment: The compound at a dose of 50 mg/kg is evaluated for percent change in High Density Lipoprotein (HDL) level in chronic cholesterol fed rat screen; assay type: functional
Procedure, shortened: (§2)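 Chronic model: rats fed the high-fat, high-cholesterol diet for 14 days. In the second week, 50 mg/kg given daily by gavage in carboxymethylcellulose/Tween-20 aqueous vehicle. Plasma HDL and non-HDL cholesterol expressed as % change versus control. Body-weight gain monitored. ANOVA with Fisher's multiple range test, p<0.05.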

Rattus norvegicus [4] = experiment: The compound at a dose of 50 mg/kg is evaluated for percent change in Non-High Density Lipoprotein level in chronic cholesterol fed rat screen; assay type: functional; procedure, shortened: as §2
Rattus norvegicus [5] = experiment: The compound at a dose of 50 mg/kg is evaluated for percent change in High Density Lipoprotein (HDl) level in chronic cholesterol fed rat screen; No change; assay type: functional, organism-based; design: dose 50 mg/kg; procedure, shortened: as §2
Rattus norvegicus [6] = species: Rattus norvegicus; experiment: Percent change in total cholesterol in cholic acid (0.5%)-cholesterol (1.5%)-peanut oil (5.5%)-fed rats; assay type: functional; procedure, shortened: as §1
[7] = target: T1, Sterol O-acyltransferase 1 (Rattus norvegicus, UniProt O70536); experiment: In vitro inhibition of rat intestinal acyl coenzyme A:cholesterol acyltransferase using [1-14C]oleolyl-CoA
T1 sequence (O70536 whole entry): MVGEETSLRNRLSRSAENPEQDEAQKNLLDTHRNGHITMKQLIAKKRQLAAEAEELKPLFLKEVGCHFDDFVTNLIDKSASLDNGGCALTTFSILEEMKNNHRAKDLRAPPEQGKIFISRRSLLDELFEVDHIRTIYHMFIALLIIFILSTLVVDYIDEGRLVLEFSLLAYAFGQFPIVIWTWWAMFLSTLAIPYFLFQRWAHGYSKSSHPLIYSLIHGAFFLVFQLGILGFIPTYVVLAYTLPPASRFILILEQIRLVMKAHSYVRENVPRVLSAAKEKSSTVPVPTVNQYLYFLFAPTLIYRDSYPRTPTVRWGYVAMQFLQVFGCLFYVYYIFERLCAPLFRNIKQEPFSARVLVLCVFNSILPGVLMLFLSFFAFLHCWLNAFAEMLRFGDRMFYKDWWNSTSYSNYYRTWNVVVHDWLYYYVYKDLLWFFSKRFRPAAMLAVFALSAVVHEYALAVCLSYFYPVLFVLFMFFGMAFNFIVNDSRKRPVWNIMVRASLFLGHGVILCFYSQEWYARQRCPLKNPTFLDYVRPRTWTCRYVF

Rattus norvegicus [8] = experiment: The compound at a dose of 50 mg/kg is evaluated for percent change in High Density Lipoprotein (HDl) level in chronic cholesterol fed rat screen; assay type: functional; procedure, shortened: as §2
Rattus norvegicus [9] = experiment: The compound at a dose of 50 mg/kg is evaluated for percent change in NON-High Density Lipoprotein level in chronic cholesterol fed rat screen; assay type: functional; procedure, shortened: as §2

Structure (SMILES)	pIC50 [2]	Change (Rattus norvegicus [1])	Change (Rattus norvegicus [6])	also measured
CC(C)c1cccc(C(C)C)c1NC(=O)NCC1(c2ccc(N(C)C)cc2)CCCC1 [NEVANIMIBE]				Change (Rattus norvegicus [3]): 200%; Change (Rattus norvegicus [4]): -62%
CC(C)c1cccc(C(C)C)c1NC(=O)NCC(NCc1ccc(CN(C)C)cc1)c1ccccc1 (single isomer, unassigned; (-))			-57%	pIC50 [7]: 6.77
CC(C)c1cccc(C(C)C)c1NC(=O)NCC(NC(=O)c1c(Cl)cccc1Cl)c1ccccc1 (centres undefined)	5.92	inactive		
CC(C)c1cccc(C(C)C)c1NC(=O)NCC(NCc1ccccc1O)c1ccccc1 (single isomer, unassigned; (-))	6.92		-50%	Change (Rattus norvegicus [8]): 40%; Change (Rattus norvegicus [9]): 3%
CC(C)c1cccc(C(C)C)c1NC(=O)NCC(NC(=O)c1ccccc1)c1ccccc1 (centres undefined)	6.28	inactive		
CC(C)=CCCC(C)CC(=O)NC(CNC(=O)Nc1c(C(C)C)cccc1C(C)C)c1ccccc1 (centres undefined)	6.40	inactive		
COc1ccc(CNC(CNC(=O)Nc2c(C(C)C)cccc2C(C)C)CC(C)C)cc1 (centres undefined)	7.30		-32%	
CC(C)c1cccc(C(C)C)c1NC(=O)NCC(NC(=O)c1ccncc1)c1ccccc1 (centres undefined)	5.49		-12%	
COc1ccc(C(=O)NC(CNC(=O)Nc2c(C(C)C)cccc2C(C)C)c2ccccc2)cc1 (centres undefined)	6.48		-7%	
CC(C)c1cccc(C(C)C)c1NC(=O)NCC(NCc1ccccc1)c1ccccc1 (racemic)	7.29		-36%	
CC(C)c1cccc(C(C)C)c1NC(=O)NCC(NC(=O)c1cccc[n+]1[O-])c1ccccc1 (centres undefined)	6.89		-44%	Change (Rattus norvegicus [8]): 70%; Change (Rattus norvegicus [4]): -31%
CC(C)c1cccc(C(C)C)c1NC(=O)NCC(NC(=O)c1ccc2ccccc2[n+]1[O-])c1ccccc1 (centres undefined)	6.82		-21%	
CC(C)c1cccc(C(C)C)c1NC(=O)NCC(NC(=O)c1cc2ccccc2[nH]1)c1ccccc1 (centres undefined)	5.64		-3%	
COc1ccccc1CNC(CNC(=O)Nc1c(C(C)C)cccc1C(C)C)c1ccccc1 (single isomer, unassigned; (-))	7.35		-23%	
COc1ccc(CNC(CCSC)CNC(=O)Nc2c(C(C)C)cccc2C(C)C)cc1 (single isomer, unassigned; (+))	6.31		-31%	
CC(C)c1cccc(C(C)C)c1NC(=O)NCC(NCc1cccs1)c1ccccc1 (single isomer, unassigned; (+))	7.29		-19%	
CC(C)c1cccc(C(C)C)c1NC(=O)NCC(NCc1ccc(N(C)C)cc1)c1ccccc1 (single isomer, unassigned; (-))	6.82		-45%	
CC(C)c1cccc(C(C)C)c1NC(=O)NCC(NCc1ccco1)c1ccccc1 (single isomer, unassigned; (-))	7.32		-18%	
CC(C)c1cccc(C(C)C)c1NC(=O)NCC(NCc1ccco1)c1ccccc1 (single isomer, unassigned; (+))	7.00		-23%	
CC(C)c1cccc(C(C)C)c1NC(=O)NCC1(c2ccccc2)CCCC1	7.77		-38%	Change (Rattus norvegicus [8]): -12%; Change (Rattus norvegicus [4]): -7%
CC(C)c1cccc(C(C)C)c1NC(=O)NCC(NC(=O)c1ccccn1)c1ccccc1 (centres undefined)	7.10		-24%	

The next lines start with results.

pIC50 [2]	Structure (SMILES)	Change (Rattus norvegicus [1])	Change (Rattus norvegicus [6])	also measured
5.60	CC(=O)NC(CNC(=O)Nc1c(C(C)C)cccc1C(C)C)c1ccccc1 (centres undefined)	inactive		
5.38	CC(C)c1cccc(C(C)C)c1NC(=O)NCC(NC(=O)CCCCCN(C)C)c1ccccc1 (centres undefined)	inactive		
7.09	CCCCCCCCCCCCCCCC(=O)NC(CNC(=O)Nc1c(C(C)C)cccc1C(C)C)c1ccccc1 (centres undefined)	inactive		
5.59	COC(=O)CCCCC(=O)NC(CNC(=O)Nc1c(C(C)C)cccc1C(C)C)c1ccccc1 (centres undefined)	inactive		
6.42	COCCCCCC(=O)NC(CNC(=O)Nc1c(C(C)C)cccc1C(C)C)c1ccccc1 (centres undefined)	inactive		
6.92	CCCCCCCCCCCCCCCCNC(CNC(=O)Nc1c(C(C)C)cccc1C(C)C)c1ccccc1 (racemic)	inactive		
6.96	CCCCCCCCCCCCNCC(CNC(=O)Nc1c(C(C)C)cccc1C(C)C)c1ccccc1 (racemic)		-54%	Change (Rattus norvegicus [5]): inactive
7.10	CCCCCCCCCCCC(=O)NCC(CNC(=O)Nc1c(C(C)C)cccc1C(C)C)c1ccccc1 (centres undefined)	inactive		
6.19	CCCCCCC(=O)NCC(CNC(=O)Nc1c(C(C)C)cccc1C(C)C)c1ccccc1 (centres undefined)	inactive		
6.82	CCCCCCC(=O)NC(CNC(=O)Nc1c(C(C)C)cccc1C(C)C)c1ccccc1 (centres undefined)	inactive		
5.55	CCOC(=O)N1CCN(CCCCCC(=O)NC(CNC(=O)Nc2c(C(C)C)cccc2C(C)C)c2ccccc2)CC1 (centres undefined)	inactive		
6.52	CC(C)c1cccc(C(C)C)c1NC(=O)NCC(CNC(=O)c1ccccn1)c1ccccc1 (centres undefined)		-7%	
< 5.30	CC(C)c1cccc(C(C)C)c1NC(=O)NCC(NC(=O)CCCCCN)c1ccccc1 (centres undefined)	inactive		
7.35	CCCCCCCCCCCCNC(CNC(=O)Nc1c(C(C)C)cccc1C(C)C)c1ccccc1 (racemic)		-45%	Change (Rattus norvegicus [8]): 29%; Change (Rattus norvegicus [4]): 27%
6.21	CCCCC(=O)NCC(CNC(=O)Nc1c(C(C)C)cccc1C(C)C)c1ccccc1 (centres undefined)		-6%	
6.64	CCCCCCCCCCCCCCCCCCNC(CNC(=O)Nc1c(C(C)C)cccc1C(C)C)c1ccccc1 (racemic)		-3%	
5.72	CC(C)c1cccc(C(C)C)c1NC(=O)NCC(CNC(=O)c1ccccc1)c1ccccc1 (centres undefined)	inactive		
6.96	CCCCCNC(CNC(=O)Nc1c(C(C)C)cccc1C(C)C)c1ccccc1 (racemic)		-38%	
6.37	CCCCC(=O)NC(CNC(=O)Nc1c(C(C)C)cccc1C(C)C)c1ccccc1 (centres undefined)		-8%	
